p97 ATPase inh = human p97 ATPase inhibition; P55072; recombinant p97 ATPase, Kinase-Glo ATP luminescence, 3 h; inhibition, % at 8 µM; actives 0.42% (n = 220,000); AID 1481; in the data active = inhibition above about 15%;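 note: 0% = DMSO vehicle and 100% = wells lacking enzyme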
Target sequence (P55072 whole entry, looked up): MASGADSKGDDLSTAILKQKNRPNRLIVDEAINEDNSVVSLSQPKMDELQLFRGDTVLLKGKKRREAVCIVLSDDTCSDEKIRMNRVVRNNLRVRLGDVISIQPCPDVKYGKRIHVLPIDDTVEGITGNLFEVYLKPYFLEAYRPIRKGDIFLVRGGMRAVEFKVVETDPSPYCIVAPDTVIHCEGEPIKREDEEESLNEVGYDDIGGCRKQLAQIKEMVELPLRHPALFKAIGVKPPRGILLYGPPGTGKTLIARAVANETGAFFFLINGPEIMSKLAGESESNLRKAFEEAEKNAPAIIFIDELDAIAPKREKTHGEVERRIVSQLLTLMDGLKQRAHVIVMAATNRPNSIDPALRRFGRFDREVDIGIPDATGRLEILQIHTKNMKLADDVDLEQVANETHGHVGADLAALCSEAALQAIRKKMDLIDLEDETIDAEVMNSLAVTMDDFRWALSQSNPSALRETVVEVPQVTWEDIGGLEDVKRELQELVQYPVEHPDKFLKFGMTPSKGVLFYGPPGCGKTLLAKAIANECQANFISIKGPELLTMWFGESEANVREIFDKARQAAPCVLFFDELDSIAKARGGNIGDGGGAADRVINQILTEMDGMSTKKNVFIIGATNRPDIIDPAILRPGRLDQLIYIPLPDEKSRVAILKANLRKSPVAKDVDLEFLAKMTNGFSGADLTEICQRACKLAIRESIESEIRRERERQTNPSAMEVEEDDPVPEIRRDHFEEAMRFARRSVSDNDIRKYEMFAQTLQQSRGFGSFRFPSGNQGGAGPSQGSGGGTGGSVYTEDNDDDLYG
UBC9 SUMO inh = blocks human SUMOylation mediated by UBC9 | P63279 | HTRF SUMOylation assay, SAE1/SAE2 + UBC9, in vitro | inhibition, % at 35 µM | actives 0.36% (n = 290,000) | AID 2006; in the data active = inhibition above about 50%, passing the limit was not always enough; inconclusive = no clear call, values can overlap the other calls
HKDC1 inh = inhibitors of human hexokinase HKDC1. inhibition, % at 20 µM. recombinant HKDC1, G6PDH/diaphorase resazurin coupled fluorescence. actives 0.16% (n = 340,000);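 active = inhibition above about 35% when tested at 20 µM, limit read from the data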;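 note: plate controls were DMSO wells with enzyme for no effect and DMSO wells lacking enzyme for full effect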
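Material – in-house recombinant HK5 (HKDC1) enzyme · Quantity – HKDC1 at 5 µg/mL · Buffer or medium – pH 8.0 Tris buffer with 10 mM MgCl2 · Reagent – glucose with 1 mM ATP · Dosing – single 20 µM dose · Times – reaction time 90 min, room temperature, protected from light · Technique – resorufin fluorescence at 613 nm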
G6PDH counter = inhibits Leuconostoc G6PDH, flagging false hits in G6PDH-based assays; inhibition, % at 5 µM; actives 0.12% (n = 200,000); Purified L. mesenteroides G6PDH, diaphorase/resazurin coupled fluorescence, 45 min; in the data active = inhibition above about 50%
Diaphorase inh = counter-screen for diaphorase-based assays: diaphorase inhibitors and chemical oxidizers. diaphorase resazurin-to-resorufin fluorescence, NADH, 16 min; bacterial (C. kluyveri) enzyme, not human. inhibition, % at 20 µM. actives 0.69% (n = 190,000);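 active = primary screen inhibition at 20 µM above a set limit, cut at about 50% in these data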;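 note: plate controls were DMSO with full reaction for no effect and wells lacking NADH for full effect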
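System: Bacterial diaphorase enzyme (C. kluyveri) | Incubation: 16-min room-temperature incubation before reading | Benchmarks: No-NADH positive control and DMSO neutral control | Measured by: Resorufin fluorescence 544/590 nm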
Numbers without * were called inactive; ? = inconclusive; / = no result shown. Hits are enriched below; roughly 0.95% of the tested compounds scored in any of these assays.

SMILES	p97 ATPase inh	UBC9 SUMO inh	HKDC1 inh	G6PDH counter	Diaphorase inh
O=C1NC(=O)N(Cc2ccc(F)cc2)C(=O)/C1=C\c1ccc([N+](=O)[O-])s1	12.0	63.4*	12.0	/	/
O=C(O)c1cccc2c1NC(C(=O)O)C1CC(Sc3ccccc3[N+](=O)[O-])C(Cl)C21 (stereo not given)	11.0	?	5.5	0.7	92.6*
C/C(=N\Nc1cccc2ccccc12)c1c(O)n(Cc2ccccc2)c(=O)[nH]c1=O	3.9	52.1*	14.4	-18.0	38.4
CCCNC(=O)c1c(N)n(CC2CCCO2)c2nc3ccccc3nc12 (stereo not given)	2.9	101.5*	17.4	-2.9	19.6
CC(C)CCOC(=O)c1c(N)n(CC2CCCO2)c2nc3ccccc3nc12 (stereo not given)	2.5	47.7	11.1	2.4	2.0
COc1ccccc1OP(=O)(Nc1cccnc1)Oc1ccccc1OC	-5.5	-1.2	-6.4	21.3	4.7
O=C1C=Cc2ccccc2C1=O	9.9	15.5	/	61.8*	78.4*
O=C1NC(=O)N(Cc2ccco2)C(=O)/C1=C/c1ccc(-c2cccc([N+](=O)[O-])c2)o1	15.5*	/	36.9*	11.1	30.1
COc1ccc(Cn2c(N)c(C(=O)NCc3ccco3)c3nc4ccccc4nc32)cc1	4.2	95.3	7.4	11.3	40.4
Nc1cc2nc3ccccc3nc2cc1N	6.4	81.1*	20.1	/	/
Cc1cc(N2CCN(C)CC2)nc2ccccc12	/	-9.4	-1.7	/	/
CC1OC(OC2CC(O)C3(CO)C4C(O)CC5(C)C(C6=CC(=O)OC6)CCC5(O)C4CCC3(O)C2)C(O)C(O)C1O (stereo not given)	/	/	-6.1	/	/
CN(CC=CCN(C)P(=S)(N1CC1)N1CC1)P(=S)(N1CC1)N1CC1	/	/	-7.6	/	/
CCC(=Nc1ccccc1N)c1c(O)[nH]c(=O)[nH]c1=O	/	20.1	-4.7	/	/
CCCCn1c(N)c(C(=O)OCCOC)c2nc3ccccc3nc21	-2.5	66.7*	2.9	/	/
COc1ccc(N2C(=O)NC(=O)/C(=C/c3ccc([N+](=O)[O-])s3)C2=O)cc1	10.2	50.8*	5.1	/	/
CN(C)[C@@H]1C(=O)C(C(N)=O)=C(O)[C@@]2(O)C(=O)C3=C(O)c4c(O)cccc4[C@@](C)(O)C3C[C@@H]12 (stereo not given in full)	/	/	4.1	/	/
CCN1C(=O)NC(=O)/C(=C/c2cc(C)n(-c3sc(C)c(C)c3C#N)c2C)C1=O	-3.2	9.4	6.8	7.6	2.7
COc1cccc(NC2=NCCCS2)c1	/	7.8	-4.9	/	/
O=C(c1cccn2c(=O)c3ccc(Cl)cc3nc12)N1CCC2(CC1)OCCO2	0.8	57.5*	-3.3	2.7	22.6
CCCCn1c(N)c(C(=O)OCC2CCCO2)c2nc3ccccc3nc21 (stereo not given)	1.0	92.1	12.4	24.2	14.2
COc1ccc(-c2nn(CCC#N)cc2C(=O)Nc2ccccc2Br)cc1[N+](=O)[O-]	-0.4	13.1	-1.2	/	/
CC(NCc1ccc(Cl)c(Cl)c1)C(O)c1ccccc1 (stereo not given)	-3.0	2.0	-5.8	0.8	6.0
CCOc1ccc(NC(=O)CCNC(=O)N2C[C@H]3C[C@@H](C2)c2cccc(=O)n2C3)cc1	/	7.7	-2.9	/	/
O=S(=O)(c1ccccc1)N1CC1c1ccccc1 (stereo not given)	1.5	-5.1	-11.4	5.4	-8.6
SMILES	p97 ATPase inh	UBC9 SUMO inh	HKDC1 inh	G6PDH counter	Diaphorase inh
c1ccc2c3c(ccc2c1)OCC1CONC31 (stereo not given)	-4.2	6.6	-0.4	4.5	3.7
c1ccc(NC2=NCCS2)cc1	-1.4	-0.2	-1.6	/	/
Cc1nn(CC(C)C)c(Cl)c1C(=O)NC1CCCCC1	/	/	-6.2	/	/
Cc1ccsc1C(=O)C1CCCN(Cc2ccc(-n3cccn3)cc2)C1 (stereo not given)	-2.0	65.4*	4.4	10.1	20.0
O=C(Nc1nc(-c2ccccc2)c(-c2ccccc2)s1)c1ccc(S(=O)(=O)N(CCCl)CCCl)cc1	2.1	-1.5	-4.8	8.0	8.4
Nc1c(C(=O)NCc2ccco2)c2nc3ccccc3nc2n1Cc1ccc(F)cc1	5.4	99.9*	22.2	-28.3	21.9
CN[C@@H]1C[C@@H](c2ccc(Cl)c(Cl)c2)c2ccccc21	0.2	-14.1	/	9.2	72.5*
CCC(C)N1C(=O)NC(=O)C2(Cc3c(ccc4ccccc34)N(C)C2)C1=O (stereo not given)	-2.9	29.2	28.6	40.6	73.8*
CC(=O)c1ccc2c(c1)C1C(Cl)C(Sc3ccccc3[N+](=O)[O-])CC1C(C(=O)O)N2 (stereo not given)	2.1	62.7	20.1	-14.4	66.3*
CN1CCC2(CC1)C(C#N)=C(N)NC(S)=C2C#N	-0.1	57.2*	11.3	9.1	-3.2
COc1cccc(-n2c(/C=C/c3ccc(O)c(O)c3)nc3ccccc3c2=O)c1	5.6	12.5	-7.5	26.1	69.1*
COC(=O)C1=C(c2ccc(S(C)(=O)=O)cc2)C[C@@H]2CC[C@H]1N2C(=O)NCCNC(C)=O	/	/	-5.4	/	/
Cc1ccc(C2N3CCCN23)cc1 (stereo not given)	4.1	6.8	0.6	/	/
COC(=O)C1=C(c2cccc(OC)c2OC)C[C@@H]2CC[C@H]1N2C(=O)NCc1ccco1	/	/	-3.2	/	/
Oc1ccc(/C=N/NP(=S)(c2ccccc2)c2ccccc2)cc1O	2.9	-4.3	-2.4	15.2	58.1*
COc1ccc2c(c1)CC1(CN2C)C(=O)NC(=O)N(CCc2ccccc2)C1=O (stereo not given)	7.2	-3.7	11.1	7.4	37.3
COc1cc(CN2CCCC(C(=O)c3sccc3C)C2)cc(OC)c1O (stereo not given)	1.9	7.2	9.6	56.8*	25.2
Cc1c(C)c2ccc(OCC(=O)N3C[C@H]4C[C@@H](C3)c3cccc(=O)n3C4)cc2oc1=O	/	33.8	17.9	/	/
CCn1nc(-c2cccs2)nc2c(=O)n(C)c(=O)nc1-2	/	100.7*	-30.5	58.4*	-84.0
CC(C)OCCCNC(=O)c1c(N)n(CC2CCCO2)c2nc3ccccc3nc12 (stereo not given)	-6.6	98.1*	16.4	0.0	17.9
CC(=O)c1c(C)n(C2CCCCC2)c2ccc(O)cc12	-2.5	-3.7	8.3	9.0	50.5*
CCSC(=O)N1CCCCCC1	/	/	1.6	/	/
COc1cc(CN2CCCC(C(=O)c3sccc3C)C2)cc(Cl)c1O (stereo not given)	4.6	-3.2	-2.2	21.0	8.2
Cc1ccsc1C(=O)C1CCCN(Cc2cccc(-n3cccn3)c2)C1 (stereo not given)	-3.4	-12.4	-3.1	10.2	-9.6
Oc1cc2c(cc1O)[C@H]1c3ccccc3CN[C@@H]1CC2	7.7	-1.3	/	31.4	64.6*

From PubChem BioAssay
